Compound activity as filed in PubChem BioAssay.
Only some compounds are listed: those with a hit (about 1.7% of all), similar ones and a draw of the others.
IMP-1 inhibitor = IMP-1 metallo-beta-lactamase inhibitors, primary screen, biochemical, epi-absorbance readout, Pseudomonas aeruginosa enzyme. metallo-beta-lactamase IMP-1 (Pseudomonas aeruginosa). purified IMP-1, nitrocefin hydrolysis, epi-absorbance fluorescence. inhibition, % at 5.6 µM. 290,000 compounds, 0.45% hits. AID 1556, 2009;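 active = inhibition above the mean plus 3 SD of all compounds in the same screening run, cut at about 4.5% in these data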
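System: purified recombinant IMP-1 beta-lactamase. Medium: Zinc- and detergent-supplemented HEPES buffer, pH 7.1. Compound: one 5.6 µM dose […]. Schedule: 15 min preincubation plus 25 min reaction at 25 °C. Technique: Epi-absorbance fluorescence, 480 nm excitation, 530 nm emission.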
procasp7 counter = procaspase-7 activators, primary screen, counter-screen for procaspase-3 activator project, biochemical, absorbance, HTS, human | 330,000 compounds, 0.093% hits | activation, % at 8.5 µM | recombinant procaspase-7, Ac-DEVD-pNA absorbance 405 nm; D23A/D198A/D206A triple mutant, cannot self-cleave; scale: DMSO 0, 5 µM enzyme 100 | Caspase-7 (Homo sapiens), P55210 | AID 463210, 2010;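 active = percent activation above the screen-wide mean plus 3 SD, cut at about 25% in these data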
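Test system: Procaspase-7 triple mutant (PC-7 D3A). Also added: Ac-DEVD-pNA substrate, 400 µM as added. Schedule: 1 h enzyme–compound preincubation and 2 h substrate reaction, both 25 °C. Signal: p-Nitroaniline absorbance at 405 nm, read at 0 and 120 min. Control set: low DMSO alone, high DMSO plus 5 µM PC-7.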
VIM-2 inhibitor = VIM-2 metallo-beta-lactamase inhibitors, primary screen, biochemical, epi-absorbance readout, Pseudomonas aeruginosa enzyme; inhibition, % at 5.6 µM; purified VIM-2, nitrocefin hydrolysis, epi-absorbance fluorescence; 290,000 compounds, 0.89% hits;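 active = inhibition above the mean of all tested compounds plus 3 SD, cutoff set per screening run, cut at about 7.5% in these data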;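 note: red hydrolysis product quenches plate fluorescence so inhibitors raise well fluorescence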
Neddylation inh = inhibitors of cullin neddylation, primary screen, biochemical, TR-FRET, uHTS, NAE and Ubc12; NEDD8-conjugating enzyme Ubc12 (Homo sapiens) + NEDD8-activating enzyme E1 regulatory …; calls only at 25 µM; 360,000 compounds, 0.58% hits; AID 651699, 2012; in the data active = inhibition above about 36%
Target sequence (P61081 whole entry, looked up): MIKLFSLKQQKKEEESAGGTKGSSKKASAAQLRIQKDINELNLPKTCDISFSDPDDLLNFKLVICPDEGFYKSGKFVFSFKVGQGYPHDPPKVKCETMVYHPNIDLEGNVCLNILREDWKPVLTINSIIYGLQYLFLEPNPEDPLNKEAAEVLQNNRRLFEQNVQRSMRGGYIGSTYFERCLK
Target sequence (Q13564 whole entry, looked up): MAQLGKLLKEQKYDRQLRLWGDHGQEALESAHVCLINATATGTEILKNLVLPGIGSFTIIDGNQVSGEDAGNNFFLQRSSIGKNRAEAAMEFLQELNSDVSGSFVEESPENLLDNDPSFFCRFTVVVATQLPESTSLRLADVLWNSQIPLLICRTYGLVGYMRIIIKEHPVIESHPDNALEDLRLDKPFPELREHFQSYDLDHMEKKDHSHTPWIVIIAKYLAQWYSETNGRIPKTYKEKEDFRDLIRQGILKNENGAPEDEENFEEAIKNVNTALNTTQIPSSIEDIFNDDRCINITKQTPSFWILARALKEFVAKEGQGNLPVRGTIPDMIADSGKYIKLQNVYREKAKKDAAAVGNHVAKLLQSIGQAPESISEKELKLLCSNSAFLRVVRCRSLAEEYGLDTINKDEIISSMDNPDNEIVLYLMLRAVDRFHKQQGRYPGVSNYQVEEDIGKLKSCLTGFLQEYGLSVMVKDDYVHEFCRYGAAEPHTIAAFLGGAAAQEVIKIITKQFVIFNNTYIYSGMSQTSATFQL
procasp3 activ = activators of human procaspase-3 D3A mutant, primary screen, biochemical, absorbance, PC-3 D3A mutant, single concentration; recombinant procaspase-3 D3A, Ac-DEVD-pNA absorbance 405 nm; AID 463141, 2010; Caspase-3 (Homo sapiens), P42574; 330,000 compounds, 0.11% hits; activation, % at 8.5 µM;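 active = activation above the mean of all tested compounds plus 3 SD, cut at about 21% in these data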
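Assay system – Procaspase-3 D3A mutant · Benchmarks – DMSO low control, extra-enzyme high control · Technique – 405 nm absorbance of p-nitroaniline, reads at 0 and 120 min · Doses – 8.5 µM nominal · Measure – % activation between DMSO and enzyme-spiked controls · Also added – Ac-DEVD-pNA chromogenic peptide substrate · Schedule – 1 h compound preincubation, 2 h substrate hydrolysis at 25 °C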
PolyA inh = polyadenylation inhibitors in yeast reporter cells, primary screen, luminescence, S. cerevisiae. activity score, % at 12 µM. S. cerevisiae SKY197-pL101 polyadenylation reporter, beta-gal luminescence; efflux-impaired pdr1/pdr3 knockout yeast; score 100 = 6 SD above DMSO. 300,000 compounds, 0.02% hits;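 active = lowest replicate activity score at least 50, where 100 means six control SD above control mean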;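 note: yeast exposed to compound for 9 h at 30 °C; higher score means more reporter readthrough which indicates perturbed polyadenylation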
Neddyl conf = blockade of NEDD8 conjugation to cullin – biochemical, TR-FRET, single concentration, confirmation; shares compounds with Neddylation inh; AID 652217, 2013; TR-FRET cullin neddylation biochemical assay; calls only at 25 µM; 1,800 compounds, 13% hits; in the data active = inhibition above about 40%;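 note: neddylation substrate is the cullin 1 ring ligase complex with SKP2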
Calls only; - = inactive; . = no result given; + = active, no number.

SMILES | IMP-1 inhibitor | procasp7 counter | VIM-2 inhibitor | Neddylation inh | procasp3 activ | PolyA inh | Neddyl conf
Cc1c(C)c2ccc(OCC(=O)N[C@@H](Cc3ccccc3)C(=O)O)cc2oc1=O | - | - | - | . | - | - | .
COCCCn1cnc2c(c1=O)c1nc3ccccc3nc1n2CCc1ccccc1 | - | . | - | + | . | - | -
COc1ccc(-c2cc(C(=O)N(C)CC(=O)Nc3ccccc3Br)c3ccccc3n2)cc1OC | . | - | . | + | - | - | +
O=C(CCCC(=O)OCC(F)(F)C(F)F)Nc1nccs1 | - | - | - | - | - | - | .
O=C(CSc1nnc(-c2ccco2)o1)NC(=O)Cc1ccccc1 | - | - | - | - | - | - | .
CC(=O)Nc1cc(-c2ccc(C(=O)N3CCOCC3)cc2)cn2c(-c3ccc(F)c(Cl)c3)cnc12 | . | . | . | - | . | . | .
CN(C)c1nc(OCc2ccccc2)c2ncc(=O)[nH]c2n1 | . | - | . | + | - | - | .
Cc1cc(N2CCN(C)CC2)nc2ccc(NC(=O)CCC(=O)NCCc3ccc(Cl)cc3)cc12 | - | . | - | + | . | - | -
COC(=O)CSc1nccc(C)n1 | - | - | - | - | - | - | .
Nc1nc(SCC(=O)N2CCc3ccccc32)[nH]c(=O)c1-c1ccccc1 | - | - | - | - | - | - | .
NC(N)=N/N=C/c1ccc2cccc(OCc3ccccc3)c2n1 | - | - | - | + | - | - | .
Cc1cc(C)cc(OC(=O)CS(=O)c2ccc(C(F)(F)F)cc2[N+](=O)[O-])c1 (stereo unspecified) | - | - | - | - | - | - | .
CSCCC1NC(=O)C(C(C)=Nc2ccccc2)=C1O (stereo unspecified) | . | . | . | - | . | . | .
Cc1ccc2[nH]c3c(=O)n(N)c(C)nc3c2c1 | - | - | - | + | - | - | +
CC(=O)Nc1nc(CC(C)C)cc(-c2ccccc2)c1C#N | - | - | - | - | - | - | .
COc1cccc(-c2sc3ccc(OC)cc3c2-c2cc(F)cc(OC)c2)c1 | . | - | . | - | - | . | .
COCC(C)NC(=O)c1ccc2nc(-c3ccccc3)c(-c3ccccc3)nc2c1 (stereo unspecified) | - | - | - | + | - | - | +
CC(=O)c1ccc(-c2cnc3c(NC=O)cc(-c4ccc(C(=O)NC5CC5)cc4)cn23)cc1 | . | . | . | + | . | . | -
COc1cccc(/C=N/Nc2ncc(C)c(=O)[nH]2)c1OC | - | - | - | + | - | - | -
CC(C)(c1ccccc1)c1ccc(OCCCN2CCNCC2)cc1 | - | - | - | - | - | - | .
CC(=O)N(C)c1cccc(-c2ccc3nnc(C)n3n2)c1 | - | - | - | + | - | - | .
O=C(CSc1nnc(CNC(=O)c2ccco2)o1)Nc1cccc(C(F)(F)F)c1 | - | - | - | - | - | - | .
CSc1nc2n(n1)C(c1cccs1)C1=C(CCCC1=O)N2 (stereo unspecified) | - | - | - | + | - | - | -
COc1cc(NC(C)=O)ccc1-c1cc2ccccc2oc1=O | - | - | - | + | - | - | -
CC(=O)Nc1ccc(-c2ccnc3c2CC(C(=O)Nc2ccc(Cl)c(C(F)(F)F)c2)O3)cc1 (stereo unspecified) | . | . | . | - | . | . | .
COC(=O)C(C(C)C)N1CCc2c(C)nc3c(C#N)cnn3c21 (stereo unspecified) | - | - | - | + | - | - | +
Cc1cccc(C)c1NC(=O)c1ccc(OCc2c(C)noc2C)cc1 | . | - | . | + | - | . | -
Cc1cc(C)cc(Oc2nc3ccccn3c(=O)c2/C=C(\C#N)C(=O)NC2CCS(=O)(=O)C2)c1 (stereo unspecified) | - | - | - | + | - | - | -
